From paper PMC5720529 (Kidney International Reports, 2016)
Like-named read-outs stand apart in the source and are kept apart here. One block for each molecule: values may come before it.

Columns and labels:
[1] = format: in vitro ADME, bovine
How it was run: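 Same closed-loop dialyzer setup, with reservoir A holding 0.5 L bovine whole blood warmed to 37 °C. Hemodialysis began immediately after [14C]etelcalcetide and urea, creatinine and vitamin B12 controls were spiked in. Sodium heparin (100 U) was added every 30 min. Both reservoirs were sampled over 2 h for radioactivity and etelcalcetide (formic-acid acidified). Dialyzer-bound material was recovered by 20-min Solvable circulation at 50 ml/min.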

[2] = cited from earlier work
[3] = Whole-blood incubations with etelcalcetide and SAPC; format: in vitro ADME; details: human whole blood; for sum total of monitored products as % of total M11: etelcalcetide 5 μM
How it was run: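 Pooled human whole blood (healthy volunteers, n = 3) was incubated in duplicate with [14C]etelcalcetide, unlabelled etelcalcetide or SAPC for up to 6 h at 37 °C, then centrifuged; plasma was acidified with 1% formic acid. TCEP reduction gave total M11; M13 was estimated from the M10 standard curve. Model 1 was fitted by maximum likelihood to duplicate means.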

[4] = In vitro hemodialysis, condition 1: buffered aqueous solution; format: in vitro ADME
How it was run: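 Closed-loop in vitro hemodialysis on an Optiflux dialyzer at ambient temperature (~22 °C). Reservoir A held 0.5 L dialysate and no blood; 5 L dialysate was pumped countercurrent from reservoir B. [14C]etelcalcetide plus urea, creatinine and vitamin B12 controls went into reservoir A, with pumps started at once. Both reservoirs were sampled over 2 h for radioactivity and etelcalcetide (acidified, 1% formic acid), then a 20-min Solvable washout.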

[5] = CKD patients on hemodialysis; cited from earlier work
[6] = Non-covalent plasma protein binding in bovine blood; format: in vitro ADME; details: data not shown
[7] = Kinetic model 2 fitted simultaneously to hemodialysis conditions 2 and 3; format: in vitro ADME, bovine
How it was run: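 Kinetic model 2, an extension of the whole-blood model, was fitted simultaneously to etelcalcetide amounts in reservoirs A and B from all three hemodialysis conditions, using one rate-constant set. Each point was the mean of triplicate samples. Conjugation/deconjugation constants (kc, kdc, kb, kdb) were fixed from model 1; kAB and kBA are forward and reverse dialysis-clearance constants between reservoirs.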

[8] = human blood; cited from earlier work
[9] = close to the hematocrit value; cited from earlier work
[10] = format: in vitro ADME; details: condition 3, bovine whole blood, with 3-hour preincubation at 37 °C
How it was run: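 Bovine whole blood (0.5 L) spiked with [14C]etelcalcetide was preincubated 3 h at 37 °C before closed-loop dialysis (QB 50 ml/min, QD 250 ml/min, countercurrent, 5 L dialysate). Heparin (100 U) was added hourly. Reservoirs A and B were sampled for radioactivity and etelcalcetide, followed by a Solvable washout of the dialyzer.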

dose remaining in bovine blood ([1]; condition 2, at 15 minutes, LC-MS/MS): 44%
dose remaining in bovine blood ([1]; condition 2, at 120 minutes, LC-MS/MS): 8%
Molecule: vitamin B12 [reference compound]

[14C]etelcalcetide biotransformation at 25 °C compared with 37 °C ([3]; [14C]etelcalcetide 10 μM, up to 6 hours, LC-14C-HRMS): slower
sum total of monitored products as % of total M11 ([3]; 37 °C, at 1 hour): Approximately 90%
sum total of monitored products as % of total M11 ([3]; 37 °C, at 6 hours): 77%
kdc, rate constant of disulfide exchange SAPC to etelcalcetide (deconjugation) ([3]; model 1 fit (ADAPT 5), 37 °C, mean of duplicate samples): 0.00038 min^–1
hemodialysis clearance rate relative to biotransformation (conversion to SAPC) ([4]; comparison of dialytic rate constant with kc): > 16 fold
hemodialysis clearance ([4]; condition 1, absence of blood, from kAB, QB 50 ml/min, QD 250 ml/min): 59 mL/min
kBA, reverse rate constant of hemodialysis clearance, reservoir B to A ([4]; model 2 fit, condition 1, absence of blood, mean of triplicate samples): 0.00932 min^–1
14C recovered during the washout period (% of the spiked dose) ([1]; condition 2, Solvable washout after 2-hour hemodialysis): 0.2 % of the spiked dose
intact etelcalcetide dialyzed in the first 15 minutes ([1]; condition 2, bovine whole blood, no preincubation, 2.1 μM, LC-MS/MS): 57%
bound non-covalently to plasma proteins [6]: 40%
hemodialysis clearance as % of blood flow rate ([7]; conditions 2 and 3, presence of bovine blood): ~70%
hemodialysis clearance ([7]; conditions 2 and 3, presence of bovine blood, from kAB, QB 50 ml/min): 36 mL/min
elimination rate constant in blood as % of that in the absence of blood ([7]; in vitro hemodialysis, bovine blood vs dialysate): 60%
kBA, reverse rate constant of hemodialysis clearance, reservoir B to A ([7]; model 2 fit, conditions 2 and 3, bovine blood, mean of triplicate samples): 0.0364 min^–1
proportion of the dose eliminated in 2 hours [10]: 24%
Molecule: CC(=O)N[C@H](CSSC[C@H](N)C(=O)O)C(=O)N[C@H](C)C(=O)N[C@H](CCCNC(=N)N)C(=O)N[C@H](CCCNC(=N)N)C(=O)N[C@H](CCCNC(=N)N)C(=O)N[C@H](C)C(=O)N[C@H](CCCNC(=N)N)C(N)=O [etelcalcetide, Etelcalcetide]
permeability [2]: very low
plasma half-life [5]: > 170 h
Non-covalent binding to plasma proteins [8]: ~50%
blood-to-plasma ratio [9]: ~0.5
